The text below walks through data of ChEMBL document CHEMBL1125520, “Improved brain delivery of AZT using a glycosyl phosphotriester prodrug” (1992).

For test [1], the species on record is Mus musculus. As to the kind of experiment: In Vitro detection by Gray and Whittaker method for the total internal nucleoside. It is filed as functional. The method in brief:
(§1)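 Crude synaptosomes from three mouse brains were prepared by Gray–Whittaker homogenization in 10% sucrose buffered with 5 mM Tris-HCl, pH 7.4. The 7000g pellet was resuspended and incubated with each nucleoside at 3 mM for 15 min at 37 °C, stopped by cold 10-fold dilution and washed twice. Internal nucleoside was extracted in acetonitrile–water (3:1) and measured by HPLC.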

The species named for test [2] is Mus musculus. The experiment in a line: Concentration of external nucleoside in mouse brain. In kind it is functional. The essentials: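 Male Swiss mice (6 weeks, 18–20 g) dosed by oral gavage in saline vehicle at 20 mg/kg AZT or molar equivalent (3 mM, 1.5 µmol/mouse). Brains taken 0.5–48 h post-dose, homogenized in acetonitrile–water 3:1, centrifuged, lyophilized and filtered. Analysed by column-switching C18 HPLC with diode-array detection against spiked standards and vehicle controls. Three mice per time point, triplicates; not recovery-corrected.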

The species entered for test [3] is Mus musculus. The experiment in a line: In Vitro detection by Gray and Whittaker method for % of internalization by comparing with external nucleoside of 2000 nM/g. It is filed as functional. The essentials: as §1
Test [4] deals with Mus musculus. As to the kind of experiment: In Vivo detection in Mice plasma after oral administration of 20 mg/kg detected in the form of AZT after 2 hr. Further details: dose 20 mg/kg. In kind it is functional, organism-based.
The subject of test [5] is Mus musculus. As to the kind of experiment: In Vivo detection of total AZT in Mice plasma after oral administration of 20 mg/kg after 2 hr. It is filed as functional, organism-based. Further details: dose 20 mg/kg. The essentials:
(§2)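 Male Swiss mice (18–20 g, six weeks old) given the test substance or vehicle ([…]) by gavage as a 3 mM solution (1.5 µmol/mouse). Aortic blood was collected into heparinized tubes at 0.5–48 h and centrifuged at 13000g for 10 min. Plasma was stored at -22 °C and analysed by HPLC. Three mice were used per time point, in triplicate. Values were not corrected for recovery.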

For test [6], the system named is Mus musculus. The experiment in a line: In Vivo detection in Mice plasma after oral administration of 20 mg/kg detected in the form of AZT after 4 hr. In kind it is functional, organism-based. Set-up: dose 20 mg/kg.
Test [7] deals with Mus musculus. As to the kind of experiment: In Vivo detection in Mice plasma after oral administration of 20 mg/kg detected in the form of AZT 5`-P after 48 hr. In kind it is functional, organism-based. Further details: dose 20 mg/kg.
In test [8] the test system is Mus musculus. The experiment in a line: In Vivo detection in Mice plasma after oral administration of 20 mg/kg detected in the form of AZT 5`-P after 8 hr. It is filed as functional, organism-based. Further details: dose 20 mg/kg.
Test [9] relates to Mus musculus. As to the kind of experiment: In Vivo detection in Mice plasma after oral administration of 20 mg/kg detected in the form of AZT after 0.5 hr. It is filed as functional, organism-based. Set-up: dose 20 mg/kg.
The subject of test [10] is Mus musculus. As to the kind of experiment: In Vivo detection of total AZT in Mice plasma after oral administration of 20 mg/kg after 24 hr. In kind it is functional, organism-based. Set-up: dose 20 mg/kg. The essentials: as §2
The subject of test [11] is Mus musculus. The experiment in a line: In Vivo detection in Mice plasma after oral administration of 20 mg/kg detected in the form of AZT after 48 hr. In kind it is functional, organism-based. Further details: dose 20 mg/kg.
Test [12] concerns Mus musculus. As to the kind of experiment: In Vivo detection in Mice plasma after oral administration of 20 mg/kg detected in the form of AZT after 24 hr. In kind it is functional, organism-based. Set-up: dose 20 mg/kg.
Test [13] has as its system Mus musculus. As to the kind of experiment: In Vivo detection of total AZT in Mice plasma after oral administration of 20 mg/kg after 1 hr. In kind it is functional, organism-based. Set-up: dose 20 mg/kg. The method in brief: as §2
In test [14] the test system is Mus musculus. The experiment in a line: In Vivo detection in Mice plasma after oral administration of 20 mg/kg detected in the form of AZT 5`-P after 1 hr. It is filed as functional, organism-based. Set-up: dose 20 mg/kg.
Test [15] relates to Mus musculus. The experiment in a line: In Vivo detection in Mice plasma after oral administration of 20 mg/kg detected in the form of AZT 5`-P after 0.5 hr. In kind it is functional, organism-based. Set-up: dose 20 mg/kg.
The subject of test [16] is Mus musculus. The experiment in a line: In Vivo detection of total AZT in Mice plasma after oral administration of 20 mg/kg after 8 hr. In kind it is functional, organism-based. Set-up: dose 20 mg/kg. The method in brief: as §2
Test [17] deals with Mus musculus. The experiment in a line: In Vivo detection of total AZT in Mice plasma after oral administration of 20 mg/kg after 0.5 hr. In kind it is functional, organism-based. Further details: dose 20 mg/kg. The essentials:
as §2

In test [18] the test system is Mus musculus. As to the kind of experiment: In Vivo detection in Mice plasma after oral administration of 20 mg/kg detected in the form of AZT 5`-P after 4 hr. It is filed as functional, organism-based. Further details: dose 20 mg/kg.
The test system of test [19] is Mus musculus. The experiment in a line: In Vivo detection of total AZT in Mice plasma after oral administration of 20 mg/kg after 4 hr. It is filed as functional, organism-based. Set-up: dose 20 mg/kg. The method in brief:
as §2

The subject of test [20] is Mus musculus. The experiment in a line: In Vivo detection in Mice plasma after oral administration of 20 mg/kg detected in the form of AZT 5`-P after 24 hr. In kind it is functional, organism-based. Set-up: dose 20 mg/kg.
The test system of test [21] is Mus musculus. The experiment in a line: In Vivo detection in Mice plasma after oral administration of 20 mg/kg detected in the form of AZT after 1 hr. It is filed as functional, organism-based. Set-up: dose 20 mg/kg.
Test [22] has as its system Mus musculus. The experiment in a line: In Vivo detection of total AZT in Mice plasma after oral administration of 20 mg/kg after 48 hr. It is filed as functional, organism-based. Set-up: dose 20 mg/kg. The essentials: as §2
In test [23] the test system is Mus musculus. As to the kind of experiment: In Vivo detection in Mice plasma after oral administration of 20 mg/kg detected in the form of AZT after 8 hr. It is filed as functional, organism-based. Further details: dose 20 mg/kg.
In test [24] the test system is Mus musculus. The experiment in a line: In Vivo detection in Mice plasma after oral administration of 20 mg/kg detected in the form of AZT 5`-P after 2 hr. It is filed as functional, organism-based. Set-up: dose 20 mg/kg.

`Cc1cn([C@H]2C[C@H](N=[N+]=[N-])[C@@H](COP(=O)(O)O)O2)c(=O)[nH]c1=O` [AZIDOTHYMIDINE MONOPHOSPHATE] displayed a Brain content in the test filed under Mus musculus [1] of 1.1 nM/g. This compound registered an External nucleoside in the test listed under Mus musculus [2] of 2000 nM/g. Also, the Internalisation in the test filed under Mus musculus [3] is 0.06%.

As for `Cc1cn([C@H]2C[C@H](N=[N+]=[N-])[C@@H](CO)O2)c(=O)[nH]c1=O` [ZIDOVUDINE], the Plasma content in the test with Mus musculus [4] came to 6 nM ml-1; in the test with Mus musculus [5] it was 19.1 nM ml-1; in the test with Mus musculus [6], 4.4 nM ml-1; in the test on Mus musculus [7] it was 0 nM ml-1; in the test with Mus musculus [8], 0 nM ml-1; in the test with Mus musculus [9], 26.6 nM ml-1. Moreover, the Plasma content with Mus musculus [10] was 0 nM ml-1; with Mus musculus [11], 0 nM ml-1; in the test on Mus musculus [12], 0 nM ml-1; in the test with Mus musculus [13], 43.2 nM ml-1; in the test with Mus musculus [14], 27.5 nM ml-1; in the test on Mus musculus [15], 21.7 nM ml-1. In addition, the Plasma content with Mus musculus [16] turned out to be 0 nM ml-1; with Mus musculus [17], 48.3 nM ml-1; in the test with Mus musculus [18], 0 nM ml-1; in the test with Mus musculus [19], 4.4 nM ml-1; in the test with Mus musculus [20] it was 0 nM ml-1; in the test on Mus musculus [21] it was 15.7 nM ml-1. For the same compound, the values for the Plasma content in the test on Mus musculus [22], with Mus musculus [23] and in the test with Mus musculus [24] were 0 nM ml-1, 0 nM ml-1 and 13.1 nM ml-1, respectively. The Internalisation in the test listed under Mus musculus [3] stood at 0.03%.
